Source: ChEMBL document CHEMBL1134494, “2-Amino-6-arylsulfonylbenzonitriles as non-nucleoside reverse transcriptase inhibitors of HIV-1” (J Med Chem, 2001)

What was measured:
MT4 = assay: Cell culture cytotoxicity against MT-4 cells.; format: functional, cell-based; details: Homo sapiens
How it was run: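 MT4 cells were exposed to compound in parallel with the 5-day HIV-1 strain 3B cytopathic-effect assay. Compound-induced cytotoxicity is reported as the cell culture cytotoxicity IC50 (CCIC50).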

[1] = test system: Human immunodeficiency virus 1; assay: Antiviral activity against HIV-1 infected human MT-4 cells.; format: functional, organism-based; details: Human immunodeficiency virus 1, MT4
How it was run: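 HTLV-1-transformed MT4 cells were infected with HIV-1 strain 3B at 100× the amount giving a 50% drop in cell growth. They were cultured 5 days with a range of compound concentrations. IC50 is the concentration restoring 50% of infected-cell growth (cytopathic effect) relative to uninfected MT4 controls.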

[2] = molecular target: Human immunodeficiency virus type 1 reverse transcriptase (Human immunodeficiency virus 1, UniProt Q72547); assay: Inhibitory activity against HIV-1 reverse transcriptase
How it was run: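 Recombinant HIV RT at 1 nM was combined with 40 nM Eu-chelate-labeled biotinylated DNA primer/RNA template and 100 nM Cy5-dUTP. Reactions were started with enzyme.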

Row | Compound | IC50 (MT4) [µM] | IC50 [1] [µM] | IC50 [2] [µM]
1 | CCCOc1cc(C)cc(S(=O)(=O)c2cccc(N)c2C#N)c1 | 11 | 0.06 | 
2 | Cc1ccccc1S(=O)(=O)c1cccc(N)c1C#N | > 200 | 2.3 | 4.5
3 | COc1cc(C)cc(S(=O)(=O)c2cccc(F)c2C#N)c1 | 8 | 51 | 
4 | Cc1cccc(S(=O)(=O)c2cccc(N)c2C#N)c1 | 179 | 0.4 | 0.2
5 | N#Cc1c(N)cccc1[S+]([O-])c1cccc(C(F)(F)F)c1 (stereo unspecified) | 125 | 40 | > 22
6 | N#Cc1ccc(Sc2cccc(N)c2C#N)cc1 | > 200 | 43.8 | > 19
7 | COc1cccc(S(=O)(=O)c2cccc(N)c2C#N)c1 | > 200 | 0.9 | 0.6
8 | COc1cc([S+]([O-])c2cccc(N)c2C#N)cc(C(F)(F)F)c1 (stereo unspecified) | 108 | 2.07 | 0.9
9 | Cc1cccc([S+]([O-])c2cccc(N)c2C#N)c1 (stereo unspecified) | > 200 | 29.2 | 10
10 | COc1cc(Sc2cccc(N)c2C#N)cc(C(F)(F)F)c1 | 9 | 5.1 | 13
11 | N#Cc1cccc(Sc2cccc(N)c2C#N)c1 | 80 | 1.73 | 1.1
12 | N#Cc1ccc([S+]([O-])c2cccc(N)c2C#N)cc1 (stereo unspecified) | > 200 | > 200 | > 23
13 | N#Cc1c(N)cccc1Sc1ccc(Cl)cc1 | 113 | > 32 | 12
14 | Cc1cc(C)cc([S+]([O-])c2cccc(N)c2C#N)c1 (stereo unspecified) | 200 | 0.34 | 0.5
15 | Cc1ccc([S+]([O-])c2cccc(N)c2C#N)cc1 (stereo unspecified) | > 200 | 49 | > 21
16 | N#Cc1c(N)cccc1Sc1ccccc1Cl | 33 | 4.1 | 7.2
17 | O=[N+]([O-])c1ccccc1S(=O)(=O)c1ccccc1[N+](=O)[O-] |  |  | 14
18 | COc1ccccc1Sc1cccc(N)c1C#N | > 200 | 4.3 | 2.7
19 | N#Cc1ccccc1Sc1cccc(N)c1C#N | 42 | > 6.4 | 9.1
20 | N#Cc1c(N)cccc1S(=O)(=O)c1ccccc1Cl | > 200 | 4.1 | 5.9
21 | Nc1cccc(S(=O)(=O)c2ccccc2)c1 | > 50 | > 50 | 
22 | N#Cc1c(N)cccc1Sc1ccccc1 | 168 | 14.6 | 8.7
23 | COc1ccccc1[S+]([O-])c1cccc(N)c1C#N (stereo unspecified) | > 200 | 4.8 | 12
24 | N#Cc1c(N)cccc1Sc1cccc(Br)c1 | 53 | 5.1 | 15

Row | Compound | IC50 (MT4) [µM] | IC50 [1] [µM] | IC50 [2] [µM]
25 | N#Cc1cccc(S(=O)(=O)c2cccc(N)c2C#N)c1 | > 200 | 2.4 | 1.8
26 | N#Cc1c(N)cccc1S(=O)(=O)c1ccccc1F | 57 | 3 | 5
27 | N#Cc1c(N)cccc1[S+]([O-])c1cccc(Br)c1 (stereo unspecified) |  | 0.08 | 4.8
28 | N#Cc1c(N)cccc1[S+]([O-])c1ccc(Br)cc1 (stereo unspecified) | > 200 | 20.2 | > 21
29 | N#Cc1c(N)cccc1Sc1cccc(Cl)c1 | 53 | 7.4 | 16
30 | COc1cccc(Sc2cccc(N)c2C#N)c1 | > 200 | 6 | 1.5
31 | Cc1cc(Cl)cc(Sc2cccc(N)c2C#N)c1 | 16 | 1.76 | 1.7
32 | N#Cc1ccccc1S(=O)(=O)c1cccc(N)c1C#N | > 200 | 5.4 | 6
33 | CCOc1cc(C)cc(S(=O)(=O)c2cccc(N)c2C#N)c1 | 9 | 0.06 | 
34 | N#Cc1cccc([S+]([O-])c2cccc(N)c2C#N)c1 (stereo unspecified) | > 200 | 14.2 | > 15
35 | N#Cc1ccccc1[S+]([O-])c1cccc(N)c1C#N (stereo unspecified) | > 200 | 3.9 | 9.9
36 | CCCCOc1cc(C)cc(S(=O)(=O)c2cccc(N)c2C#N)c1 | > 2 | 0.6 | 0.4
37 | O=[N+]([O-])c1ccccc1Sc1ccccc1[N+](=O)[O-] | > 200 | 93.5 | > 20
38 | COc1cc(C)cc(Sc2cccc(N)c2C#N)c1 | 10 | 2 | 0.14
39 | N#Cc1c(N)cccc1S(=O)(=O)c1ccc2ccccc2c1 | > 200 | 0.05 | 0.03
40 | N#Cc1c(N)cccc1S(=O)(=O)c1cccc(Br)c1 | > 200 | 0.54 | 0.2
41 | N#Cc1c(N)cccc1Sc1cccc(C(F)(F)F)c1 | 34 | 12.8 | 7.1
42 | COc1ccc([S+]([O-])c2cccc(N)c2C#N)cc1 (stereo unspecified) | > 200 | > 200 | > 20
43 | N#Cc1c(N)cccc1S(=O)(=O)c1ccc(Cl)cc1 | > 5 | 3 | 
44 | Cc1cc(C)cc(S(=O)(=O)c2cccc(F)c2C#N)c1 | > 200 | 1.5 | 
45 | Cc1ccccc1[S+]([O-])c1cccc(N)c1C#N (stereo unspecified) | > 200 | 93 | > 21
46 | N#Cc1c(N)cccc1Sc1ccccc1Br | 41 | 30 | > 21
47 | N#Cc1c(N)cccc1Sc1cc(Cl)ccc1Cl | 4.3 | > 0.8 | 3.5
48 | N#Cc1c(N)cccc1S(=O)(=O)c1ccccc1 | > 5 | 2 | 6.9

Row | Compound | IC50 (MT4) [µM] | IC50 [1] [µM] | IC50 [2] [µM]
49 | Cc1ccc(S(=O)(=O)c2cccc(N)c2C#N)cc1 | > 200 | 9.5 | 7.3
50 | Cc1cc(O)cc(S(=O)(=O)c2cccc(N)c2C#N)c1 | 167 | 0.43 | 
51 | N#Cc1c(N)cccc1S(=O)(=O)c1cccc(C(F)(F)F)c1 | 197 | 3.5 | 5.3
52 | N#Cc1c(N)cccc1S(=O)(=O)c1ccc(Br)cc1 | > 200 | 20 | > 14
53 | O=[N+]([O-])c1ccccc1S(=O)(=O)c1ccccc1 |  | 2.2 | 16
54 | N#Cc1c(F)cccc1S(=O)(=O)c1cc(Cl)cc(Cl)c1 | 188 | 42 | 
55 | N#Cc1c(N)cccc1S(=O)(=O)c1cccc(Cl)c1 | > 200 | 0.59 | 0.4
56 | Cc1cc(C)cc(Sc2cccc(N)c2C#N)c1 | > 2 | 0.43 | 1.1
57 | COc1ccccc1S(=O)(=O)c1cccc(N)c1C#N | 146 | 0.6 | 1.4
58 | Cc1cc(Cl)cc([S+]([O-])c2cccc(N)c2C#N)c1 (stereo unspecified) | > 200 | 0.32 | 0.52
59 | N#Cc1c(N)cccc1[S+]([O-])c1cc(Cl)ccc1Cl (stereo unspecified) | > 200 | 9.85 | 6.2
60 | Cc1cc(C)cc(S(=O)(=O)c2cccc(NC3CCCCC3)c2C#N)c1 | > 200 | > 200 | 
61 | N#Cc1c(N)cccc1S(=O)(=O)c1cccc(F)c1 | > 200 | 3 | 
62 | Cc1cccc(Sc2cccc(N)c2C#N)c1 | 79 | 6.1 | 0.96
63 | N#Cc1c(N)cccc1S(=O)(=O)c1ccccc1Br | 40 | 5 | 12
64 | Cc1ccc(Sc2cccc(N)c2C#N)cc1 | > 200 | 115 | 5.7
65 | N#Cc1ccc(S(=O)(=O)c2cccc(N)c2C#N)cc1 | > 200 | 80 | > 18
66 | COc1ccc(S(=O)(=O)c2cccc(N)c2C#N)cc1 | > 200 | 25 | 13
67 | COc1cccc([S+]([O-])c2cccc(N)c2C#N)c1 (stereo unspecified) | > 80 | 16 | 19
68 | N#Cc1c(N)cccc1Sc1cccc(N)c1 | 168 | 31.5 | > 23
69 | N#Cc1c(N)cccc1Sc1cccc(F)c1 | 162 | 9.8 | 12
70 | N#Cc1c(N)cccc1[S+]([O-])c1ccccc1Br (stereo unspecified) | 168 | 39.2 | > 19
71 | CCCCNc1cccc(S(=O)(=O)c2cc(C)cc(C)c2)c1C#N | > 200 | > 12 | 
72 | N#Cc1c(N)cccc1S(=O)(=O)c1cc(Cl)ccc1Cl | > 200 | 0.3 | 0.3
